This is a sample that favours compounds with a hit; in the whole collection about 4.7% have one here.
MrgX1 antag = antagonists of human MrgX1 receptor, primary screen, HEK293 cells, Fluo-4 calcium flux; BAM8-22 antagonism; hits give low values; AID 588676, 2011; B-score at 10 µM; actives 1.3% (n = 310,000);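 active = calcium-response B-score plate-corrected more than 3 library SD below zero, starting fluorescence within 5 deviations, no agonist response on first addition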;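 also: peak minus trough fluorescence over baseline after final BAM8-22 challenge near maximal dose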
Target sequence (Q96LB2 whole entry, looked up): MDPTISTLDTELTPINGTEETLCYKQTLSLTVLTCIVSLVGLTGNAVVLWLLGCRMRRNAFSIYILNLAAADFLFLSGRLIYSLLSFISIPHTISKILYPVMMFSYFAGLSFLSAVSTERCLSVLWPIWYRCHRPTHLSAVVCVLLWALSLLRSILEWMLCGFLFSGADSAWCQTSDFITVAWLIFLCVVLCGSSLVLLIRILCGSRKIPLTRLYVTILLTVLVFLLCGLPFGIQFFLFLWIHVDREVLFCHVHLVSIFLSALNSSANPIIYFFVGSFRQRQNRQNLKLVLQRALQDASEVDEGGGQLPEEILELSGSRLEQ
MrgX1 agonist = agonists of human MrgX1 receptor, primary screen, HEK293 cells, Fluo-4 calcium flux | Mas-related G-protein coupled receptor member X1 (Homo sapiens), Q96LB2 | actives 0.44% (n = 310,000) | B-score at 10 µM | AID 588627, 2011 | Fluo-4 calcium fluorescence, agonist mode; hits give high values;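 active = calcium response B-score plate-corrected fluorescence ratio at least 3 library SD, with starting fluorescence B-score inside 5 SD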
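Material: MrgX1-expressing HEK293 cells; input: 15,000 cells per well; doses: test compound given as first of three sequential additions; schedule: overnight plating before 1 h dye loading; technique: Fluo-4 NW calcium-flux fluorescence, kinetic read; evaluation: baseline-normalised fluorescence change ratio, B-scored; control set: plate-wise positive and negative controls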
RGS4 inh = RGS4 inhibitors, primary screen, cell-based, HEK293 M3R inducible RGS4, calcium flux; Regulator of G-protein signaling 4 (Homo sapiens), P49798; Fluo-4 calcium flux; hits give high values; triggered by carbachol at its EC20; B-score at 10 µM; actives 0.45% (n = 310,000);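 active = B-score, a plate-corrected calcium signal, over three deviations above library mean, with baseline fluorescence within five deviations of library mean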;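 also: RGS4 expression induced by doxycycline in cells with stable M3 receptor; B-score is computed from the integrated fluorescence ratio over baseline after carbachol; higher B-score means a larger calcium signal and so more RGS4 inhibition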
Target sequence (P49798 whole entry, looked up): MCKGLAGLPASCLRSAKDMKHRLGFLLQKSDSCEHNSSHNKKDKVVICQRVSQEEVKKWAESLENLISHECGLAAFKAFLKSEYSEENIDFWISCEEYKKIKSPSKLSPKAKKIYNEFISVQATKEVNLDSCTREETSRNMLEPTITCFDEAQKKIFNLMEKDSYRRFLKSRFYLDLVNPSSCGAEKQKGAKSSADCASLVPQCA
MrgX1 PAM = positive allosteric modulators of MrgX1, primary screen, HEK293 cells, Fluo-4 calcium flux. B-score at 10 µM. FDSS; hits give high values. actives 0.63% (n = 310,000). Mas-related G-protein coupled receptor member X1 (Homo sapiens), Q96LB2. AID 588675, 2011;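 active = plate-corrected calcium response at least 3 library SD above typical, normal starting fluorescence, not activating the receptor alone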;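 also: compound read alongside a low EC10 to EC30 dose of BAM8-22 agonist; peak minus trough fluorescence over baseline measured at the second addition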
KCC2 mod = KCC2 cotransporter modulators, thallium flux, primary screen, cell-based, HEK293 KCC2, FluoZin-2 fluorescence, MLSMR; KCC2 cells, thallium flux FluoZin-2 fluorescence; B-score of Tl+ flux slope (higher = more flux/activation; lower = inhibition) at 10 µM; actives 2.2% (n = 190,000);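 active = thallium flux slope and its plate-corrected score both differing from the plate sample mean at a set confidence after two filtering rounds, in either direction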;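 also: slope of fluorescence scaled to starting intensity during 10 to 20 s after thallium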
RGS4 act = RGS4 potentiators or activators, primary screen, cell-based, HEK293 M3R inducible RGS4, calcium flux. B-score at 10 µM. actives 0.92% (n = 310,000). carbachol calcium flux Fluo4; hits give low values;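 active = B-score of the integrated calcium signal more than 4 SD below the library mean, with starting fluorescence not abnormally high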;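 also: negative B-score means reduced calcium response which marks RGS4 activation or potentiation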
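Material: M3R-expressing HEK293 line, RGS4 induced by doxycycline | Schedule: Overnight RGS4 induction, 30 min dye load 37 °C, 20 min compound RT | Measured by: Fluo4 fluorescence kinetic imaging of calcium | Read-out: Integrated calcium ratio converted to B score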
KCC2 sec1 = KCC2 modulators in sodium-free buffer, confirmation, cell-based, HEK293 KCC2, thallium flux, secondary assay; shares compounds with KCC2 mod; FluoZin2 fluorescence; hits give high values; normalised thallium flux (F/F0 slope) at 10 µM; actives 15% (n = 3,700); AID 1713, 2009;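 active = thallium flux slope above the same plate's solvent-only control mean plus 3 SD; inconclusive = the two replicate wells disagree; inactive = no significant difference from solvent-only control wells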
KCC2 bumet counter = thallium flux persisting under bumetanide in KCC2 cells, confirmation, counter-screen for KCC2 modulator project, cell-based, HEK293 KCC2, FluoZin2, secondary assay 3; shares compounds with KCC2 mod; actives 49% (n = 3,700); AID 1714, 2009; HEK293-KCC2 + bumetanide/ouabain; hits give high values; normalized thallium flux at 10 µM;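 active = thallium entry rate above the same plate's blocked-transporter control wells by more than 3 SD; inconclusive = the two repeat wells disagree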;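 also: raw slope of fluorescence over initial fluorescence between 10 and 20 s after thallium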
KCC2 secondary2 = KCC2 modulators without ouabain present, confirmation, cell-based, HEK293 KCC2, thallium flux, FluoZin2, secondary assay 2; shares compounds with KCC2 mod; thallium flux FluoZin2 fluorescence; actives lie on both sides; F/F0 rise rate, 10–20 s post-thallium; normalized thallium flux at 10 µM; actives 23% (n = 3,700);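 active = thallium flux slope more than 3 SD above or below the plate's solvent-only control mean, mostly below; inconclusive = the two repeat wells disagreed; inactive = no significant shift from solvent-only controls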
HEK293 Tl flux = thallium flux modulation in parental HEK cells, confirmation, counter-screen for KCC2 modulator project, cell-based, counterscreen 1; shares compounds with KCC2 mod; HEK293 parental cells, thallium flux FluoZin2, ouabain; baseline-ratio fluorescence slope, 10–20 s after thallium; thallium flux rate (normalised fluorescence) at 10 µM; actives 46% (n = 3,700);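 active = thallium flux rate significantly above the same plate's solvent-only control wells, beyond their mean plus 3 SD; inconclusive = the two replicate wells gave conflicting results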
KCC2 ouabain = KCC2 inhibitors and activators, ouabain retest, confirmation, HEK-KCC2 cells; AID 1717, 2009; actives 48% (n = 3,700); raw Tl+ flux slope (below DMSO = inhibition, above = activation) at 10 µM; HEK293-KCC2, thallium flux FluoZin2 fluorescence; bidirectional: low = inhibitor, high = activator; shares compounds with KCC2 mod;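 active = thallium flux slope beyond 3 SD from same-plate DMSO control mean in most replicates, usually higher, sometimes lower; inconclusive = repeat tests gave conflicting results; inactive = no significant difference from controls in most replicates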;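 also: slope of initial-normalized fluorescence between seconds 10 and 20 after thallium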
HEK counter2 = native HEK Tl+ uptake effects, second counter-screen – HEK cells, counterscreen 2, counter-screen for KCC2 modulator project, confirmation; shares compounds with KCC2 mod; HEK293 parental, thallium flux FluoZin-2 fluorescence slope; thallium flux slope at 10 µM; actives 33% (n = 3,700);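 active = thallium flux slope above the same plate's solvent-control mean plus 3 SD in both duplicate wells; inconclusive = duplicate wells that disagreed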;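 also: run without ouabain in cells lacking the KCC2 cotransporter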
Hits are given with their value; 0 = inactive; ? = inconclusive; - = no result given.

SMILES	MrgX1 antag	MrgX1 agonist	RGS4 inh	MrgX1 PAM	KCC2 mod	RGS4 act	KCC2 sec1	KCC2 bumet counter	KCC2 secondary2	HEK293 Tl flux	KCC2 ouabain	HEK counter2
Cc1ccc(N2CC(C(=O)OCc3ccccc3F)CC2=O)cc1 (configuration not stated)	0	0	0	0	0	0	-	-	-	-	-	-
O=C(c1nn2c(C(F)(F)F)cc(-c3ccco3)nc2c1Br)N1CCCc2ccccc21	0	0	0	0	-	0	?	0	0.0247	0	?	0
Cc1nc(Nc2ccc3c(c2)OCCO3)c2c(C)c(C)sc2n1	0	0	0	0	7.1	0	0	0.021	0.039	0.019	0.031	0.021
O=C(O)c1ccc(C[n+]2c(-c3ccccc3)csc2Nc2ccccc2)cc1	0	0	0	0	-3.6	0	0	?	0	0	0.016	0
CC(C)c1ccccc1N=C1SCCCN1C(=O)c1cccc(N2C(=O)CCC2=O)c1	0	0	0	0	-	0	-	-	-	-	-	-
S=c1[nH]nc(-c2cccc(Cl)c2)n1Cc1ccccc1	0	0	0	0	4	0	0.015	0.044	0	?	0.038	?
CC1Cc2ccccc2N1C(=O)c1cc2cccnc2n(C)c1=O (configuration not stated)	0	0	0	0	-	0	-	-	-	-	-	-
CCN(CC)S(=O)(=O)c1ccc2c(c1)nc(-c1ccccn1)n2C	0	0	0	0	-	0	-	-	-	-	-	-
COc1ccc(NC(=O)Cc2nnc(SCC(=O)c3ccc(F)cc3)n2C)cc1	0	0	0	0	-	0	-	-	-	-	-	-
COc1ccc(C(c2nnnn2Cc2ccccc2)N2CCN(c3ccccc3)CC2)cc1 (configuration not stated)	0	0	0	0	0	0	-	-	-	-	-	-
Cc1ccc(SCCNC(=O)c2ccc([N+](=O)[O-])c(C)c2)cc1	0	0	0	0	-	0	-	-	-	-	-	-
CCSc1nnc(NC(=O)CSc2nccn2-c2cccc(C)c2C)s1	0	0	0	0	3.1	0	0	0.016	0	0.015	0	0.018
COc1ccc(N2Cc3ccc(C(=O)N/N=C\c4ccc(O)cc4O)cc3C2)cc1	0	0	0	0	-	0	-	-	-	-	-	-
